From ChEMBL document CHEMBL1128222, “Novel inhibitors for multidrug resistance: 1,3,5-triazacycloheptanes” (J Med Chem, 1995) come the findings set out here.

In assay [1] the test system is P388/S. Briefly: In vitro relative vinblastin uptake into P388/s (murine leukemia) cells following 10 uM treatment. The assay is classed as functional, Mus musculus. The method in brief: (§1)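 10^6 P388/S or P388/ADR cells in 1 mL of 20 mM Hepes-buffered medium, pH 7.4. They are incubated with 4.6 kBq [3H]vinblastine with or without 10 μM compound (DMSO final 1%) at 37 °C for 30 min. Cells are then chilled, pelleted at 2 °C and washed twice in cold PBS. They are solubilized in NaOH and counted. The value is uptake relative to untreated cells.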

For assay [2], the system named is P388/ADR. Nature of the assay: In vitro relative vinblastin uptake into P388/ADR (murine leukemia/multidrug resistant) cells following 10 uM treatment. The assay is classed as functional, Mus musculus. In short, it runs like this: as §1
The test system of assay [3] is P388/S. Nature of the assay: Evaluation of inhibitory activity and cisplatin against drug sensitive P388 cells (P388/S) cells. The assay is classed as functional, cell-based, Mus musculus. The following applies: Mus musculus, P388/S. The method in brief: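 P388/S or P388/ADR cells at 10^5 cells/mL in RPMI-1640/10% FCS medium. They receive graded adriamycin, mitomycin C or cisplatin, alone or together with 2.5 μM modulator, for 48 h (DMSO final 0.25%). Growth is read by MTT and the antitumor-drug IC50 is reported.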

The subject of assay [4] is P388/ADR. Briefly: Evaluation of inhibitory activity and adriamycin against multidrug resistant P388 cells (P388/ADR) cells. The following applies: Mus musculus.
In assay [5] the test system is Mus musculus. Nature of the assay: Evaluation of ILS percentage of mice upon oral administration on days 1-4 and 6-8 at a concentration of 40 mg/kg. It counts as functional. The method in brief:
(§2)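 Female CD2F1 mice, 5 per group, were inoculated i.p. with 1.0 × 10^6 P388/ADR cells on day 0. VBL was given by i.p. injection and/or the test agent orally on days 1-4 and 6-8. Read-out was survival days (average ± SD) and ILS (%) against the untreated group, with P < 0.05 by Student's t-test or a two-sample test with Welch's correction.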

Assay [6] relates to Mus musculus. Nature of the assay: Evaluation of Survival of mice upon oral administration on days 1-4 and 6-8 at a concentration of 40 mg/kg. It counts as functional. The method in brief: as §2
The subject of assay [7] is P388/ADR. Nature of the assay: Evaluation of inhibitory activity against multidrug resistant P388 cells (P388/ADR) cells. The assay is classed as functional, cell-based, Mus musculus. Conditions: Mus musculus, P388/ADR. In short, it runs like this: (§3)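 P388/S and P388/ADR murine leukemia cells are maintained by weekly intraperitoneal passage in female CDF1 mice. For the assay they are seeded at 10^5 cells/mL in RPMI-1640 with 10% FCS, 20 μM β-mercaptoethanol and 100 μg/mL kanamycin. Vinblastine is given with or without modulator (0–5.0 μM; DMSO final 0.25%) for 48 h. Growth is read by MTT and vinblastine IC50 is reported.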

Assay [8] deals with P388/S. Briefly: Evaluation of inhibitory activity against drug sensitive P388 cells (P388/S) cells. The assay is classed as functional, cell-based. Conditions: Mus musculus. The method in brief: as §3
The test system of assay [9] is Mus musculus. Briefly: In vivo evaluation for the inhibitory activity against drug sensitive P388 cells (P388/S) cells bearing mice at a concentration of 0.2 mg/kg.
Assay [10] concerns Mus musculus. Nature of the assay: In vivo evaluation for the inhibitory activity against drug sensitive P388 cells (P388/S) cells bearing mice at dose 0.2 mg/kg. It counts as functional. In short, it runs like this: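 Mice were implanted with 1 × 10^6 P388/S cells on day 0 and given VBL by i.p. injection on days 1-4 and 6-8. Survival days (average ± SD) and ILS (%) were compared with the untreated group, with P < 0.05 by Student's t-test or Welch-corrected two-sample test.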

The subject of assay [11] is Mus musculus. Briefly: Evaluation of ILS percentage of mice upon intraperitoneal injection of VBL at a concentration of 0.2 mg/kg. The assay is classed as functional. The following applies: ip. The method in brief:
as §2

Assay [12] relates to Mus musculus. Briefly: Evaluation of Survival of mice upon intraperitoneal injection of VBL at a concentration of 0.2 mg/kg. It counts as functional. Conditions: ip. In short, it runs like this:
as §2

For `O=C1NC(=O)N(Cc2ccc(Cl)cc2)CCCN1Cc1ccc(Cl)cc1`, the Relative uptake in the assay with P388/S [1] worked out at 1.17; in the assay with P388/ADR [2], 2.86.

`O=C1NC(=O)N(Cc2ccccc2)CCCN1Cc1ccccc1`: the Relative uptake in the assay with P388/S [1] was 0.93; with P388/ADR [2], 1.78.

As for `Clc1ccc(CNCCNCc2ccc(Cl)cc2)cc1`, the Relative uptake in the assay on P388/S [1] was determined as 1.04; with P388/ADR [2], 2.62.

Consider `S=C1NC(=S)N(Cc2ccccc2)CCN1Cc1ccccc1`, for which the results for the Relative uptake with P388/S [1] and in the assay with P388/ADR [2] were 1.26 and 4.16, respectively.

Take `S=C1NC(=S)N(Cc2ccc(Cl)cc2)CCN1Cc1ccc(Cl)cc1`: the Relative uptake in the assay with P388/S [1] turned out to be 1.48; with P388/ADR [2], 6.

Take `CSC1=NC(=O)N(Cc2ccccc2)CCN1Cc1ccccc1`: the Relative uptake is given as 1.37 in the assay with P388/S [1] and 2.13 in the assay with P388/ADR [2].

With `O=C1NC(=S)N(Cc2cccc(Cl)c2)CCN1Cc1cccc(Cl)c1`, the figures for the Relative uptake in the assay on P388/S [1] and with P388/ADR [2] were 1.26 and 6.14, respectively.

In the case of `O=C1NC(=O)N(Cc2cccc(Cl)c2)CCCN1Cc1cccc(Cl)c1`, the Relative uptake in the assay with P388/S [1] was determined as 1.12; in the assay with P388/ADR [2], 2.62.

In the case of `COc1ccc(CN2CCCN(Cc3ccc(OC)c(OC)c3)C(=O)NC2=O)cc1OC`, the Relative uptake with P388/S [1] came to 1.06; with P388/ADR [2], 1.11.

Take `CSC1=NC(=O)N(Cc2cccc(Cl)c2)CCN1Cc1cccc(Cl)c1`: the results for the Relative uptake with P388/S [1] and in the assay with P388/ADR [2] were 1.16 and 6.75, respectively.

As for `COc1ccc(CN2CCN(Cc3ccc(OC)c(OC)c3)C(=S)NC2=S)cc1OC`, the Relative uptake was 1.21 with P388/S [1] and 5.26 with P388/ADR [2].

Consider `COc1ccc(CN2CCN(Cc3ccc(OC)c(OC)c3)C(=O)NC2=O)cc1OC`, for which the Relative uptake was 0.93 in the assay with P388/S [1] and 1.16 in the assay with P388/ADR [2].

Regarding `COC12[C@H](COC(N)=O)C3=C(C(=O)C(C)=C(N)C3=O)N1C[C@@H]1N[C@@H]12.CSC1=NC(=O)N(Cc2ccc(Cl)cc2)CCN1Cc1ccc(Cl)cc1`, the 50% inhibitory concentration (IC50) amounted to 44 nM with P388/S [3] and 264 nM in the assay on P388/ADR [4].

With `COc1cccc2c1C(=O)c1c(O)c3c(c(O)c1C2=O)C[C@@](O)(C(=O)CO)C[C@@H]3OC1C[C@H](N)[C@H](O)[C@H](C)O1.CSC1=NC(=O)N(Cc2ccc(Cl)cc2)CCN1Cc1ccc(Cl)cc1` (stereo not given in full), the half-maximal inhibitory concentration (IC50) with P388/S [3] is 13 nM; in the assay on P388/ADR [4], 90 nM.

Take `COc1ccc(CN2CCN(Cc3ccc(OC)c(OC)c3)C(SC)=NC2=O)cc1OC`: the Relative uptake with P388/S [1] was 1.04; in the assay with P388/ADR [2], 1.14.

In the case of `CSC1=NC(=S)N(Cc2ccccc2)CCN1Cc1ccccc1`, the Relative uptake was found to be 1.19 in the assay on P388/S [1] and 3.44 with P388/ADR [2].

`CSC1=NC(=O)N(Cc2ccc(Cl)cc2)CCN1Cc1ccc(Cl)cc1` gave an increase in life span (ILS) at 40 mg/kg in the assay with Mus musculus [5] of 4.2%. Further, the Relative uptake in the assay on P388/S [1] turned out to be 1.28; in the assay with P388/ADR [2], 6.87. Moreover, in the assay with Mus musculus [6], the Survival days came out at 10.

In the case of `O=C1NC(=O)N(Cc2ccc(Cl)cc2)CCN1Cc1ccc(Cl)cc1`, the results for the Relative uptake in the assay with P388/S [1] and in the assay with P388/ADR [2] were 1.22 and 3.44, respectively.

On to `O=C1NC(=O)N(Cc2cccc(Cl)c2)CCN1Cc1cccc(Cl)c1`, for which the Relative uptake turned out to be 1.2 with P388/S [1] and 1.05 with P388/ADR [2].

Consider `O=C1NC(=O)N(Cc2ccccc2)CCN1Cc1ccccc1`, for which the Relative uptake in the assay with P388/S [1] turned out to be 1.09; with P388/ADR [2], 1.41.

As for `S=C1NC(=S)N(Cc2cccc(Cl)c2)CCN1Cc1cccc(Cl)c1`, the Relative uptake with P388/S [1] turned out to be 1.34; in the assay on P388/ADR [2], 5.34.

As to `O=C1NC(=S)N(Cc2ccc(Cl)cc2)CCN1Cc1ccc(Cl)cc1`, the results for the Relative uptake in the assay on P388/S [1] and in the assay with P388/ADR [2] were 1.3 and 5.35, respectively.

As for `COc1ccc(CN2CCN(Cc3ccc(OC)c(OC)c3)C(=S)NC2=O)cc1OC`, the Relative uptake is recorded as 1.14 in the assay with P388/S [1] and 2.36 in the assay on P388/ADR [2].

As to `O=C1NC(=S)N(Cc2ccccc2)CCN1Cc1ccccc1`, the Relative uptake is reported as 1.2 in the assay on P388/S [1] and 2.11 in the assay on P388/ADR [2].

With `COc1cccc2c1C(=O)c1c(O)c3c(c(O)c1C2=O)C[C@@](O)(C(=O)CO)C[C@@H]3O[C@H]1C[C@H](N)[C@H](O)[C@H](C)O1` [DOXORUBICIN], the IC50 in the assay on P388/ADR [7] came to 360 nM; in the assay on P388/S [8], 19 nM.

`CO[C@@]12[C@H](COC(N)=O)C3=C(C(=O)C(C)=C(N)C3=O)N1C[C@@H]1N[C@@H]12` [MITOMYCIN]: the IC50 in the assay with P388/ADR [7] was found to be 535 nM; with P388/S [8] it was 48 nM.

As to `COc1ccc(CCN(C)CCCC(C#N)(c2ccc(OC)c(OC)c2)C(C)C)cc1OC` (stereo not given) [VERAPAMIL], the Relative uptake in the assay with P388/S [1] came out at 1.02; with P388/ADR [2] it was 5.7.

In the case of `CC[C@]1(O)C[C@@H]2CN(CCc3c([nH]c4ccccc34)[C@@](C(=O)OC)(c3cc4c(cc3OC)N(C)[C@H]3[C@@](O)(C(=O)OC)[C@H](OC(C)=O)[C@]5(CC)C=CCN6CC[C@]43[C@@H]65)C2)C1` [VINBLASTINE], the Survival days in the assay with Mus musculus [9] and with Mus musculus [10] was 15.5 in each case. For the same compound, the ILS at 0.2 mg/kg in the assay with Mus musculus [11] was found to be 89%; in the assay with Mus musculus [12], 14.6%.
